Sampled rows, rich in hits. Any-hit rate of the full collection: about 1.8%.
mABHD4 FP: ABHD4 (mouse) inhibition, primary FP screen. Q8VD66. purified mABHD4, FP-Rh probe fluorescence polarization. inhibition, % at 8.92 µM. 370,000 tested, 0.54% active. AID 720543;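 active means inhibition exceeding the mean over every tested compound plus 3 SD, cut at about 30% in these data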;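 further: 0% = plate median of compound wells and 100% = S159A mutant with DMSO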
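system = mouse ABHD4 enzyme, wild type | medium = HEPES pH 7.0, NaCl, Pluronic buffer | also added = FP-Rh probe | incubation = Enzyme–compound pre-incubation 45 min, then probe 60 min, both 25 °C | technique = fluorescence polarization, excitation 525 nm, emission 598 nm, BODIPY TMR filters | controls = S159A mutant high control, sample median low control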
HTRA1 inh: inhibitors of human serine peptidase HTRA1. recombinant HTRA1, FP-rhodamine activity-based probe, fluorescence polarization. inhibition, % at 5.96 µM. 340,000 tested, 0.5% active. AID 504803; in the data active means inhibition above about 36%;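 further: 0% = enzyme with DMSO and 100% = wells lacking enzyme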
Target sequence (Q92743 whole entry, looked up): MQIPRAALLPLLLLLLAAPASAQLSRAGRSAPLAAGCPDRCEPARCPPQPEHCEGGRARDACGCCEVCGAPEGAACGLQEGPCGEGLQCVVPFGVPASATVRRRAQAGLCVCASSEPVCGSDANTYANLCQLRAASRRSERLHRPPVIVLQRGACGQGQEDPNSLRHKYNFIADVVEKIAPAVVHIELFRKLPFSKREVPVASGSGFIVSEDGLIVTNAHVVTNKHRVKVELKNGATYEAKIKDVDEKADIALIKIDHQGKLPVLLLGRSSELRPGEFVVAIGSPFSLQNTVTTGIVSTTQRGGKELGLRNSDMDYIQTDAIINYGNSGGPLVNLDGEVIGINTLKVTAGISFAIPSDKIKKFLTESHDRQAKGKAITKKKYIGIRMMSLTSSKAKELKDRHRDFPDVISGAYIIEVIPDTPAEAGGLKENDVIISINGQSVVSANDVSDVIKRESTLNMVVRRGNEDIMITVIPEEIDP
ARNT-TACC3 inh: disruptors of human ARNT/TACC3 interaction | Q9Y6A5 | AlphaScreen His-ARNT PAS-B/GST-TACC3 binding, luminescence; TACC3 fragment carries E629A point mutation | inhibition, % at 9.99 µM | 390,000 tested, 0.66% active;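 active means mean inhibition of replicates at least 50% and at least half of replicates each reaching 50%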;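 further: 0% = complete ARNT plus TACC3 wells and 100% = ARNT alone without TACC3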
SIAE primary: inhibitors of human sialic acid acetylesterase SIAE; Q9HAT2; SIAE FP-Rh probe binding, fluorescence polarization; inhibition, % at 9.66 µM; 370,000 tested, 0.69% active;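 active means inhibition above a cutoff: mean of compounds within the control limits plus 3 SD of those, cut at about 17% in these data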;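 further: 0% = plate median of compound wells and 100% = probe without SIAE protein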
TCR CD3 inh: inhibitors of human TCR-CD3 interaction; TAMRA-labeled TCR probe fluorescence, biochemical; inhibition, % at 9.4 µM; 360,000 tested, 0.37% active; in the data active means inhibition above about 19%;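 further: recombinant mutant TCR 2C K166C tagged with TAMRA read by polarization; 0% = receptor in buffer alone and 100% = receptor with positive control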
SIAE confirm: human SIAE inhibition, confirmation. shares compounds with SIAE primary. SIAE FP-Rh activity-based probe, fluorescence polarization. inhibition, % at 9.66 µM. 2,300 tested, 13% active;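 active means mean inhibition of the replicates above the hit cutoff set in the primary screen, cut at about 17% in these data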;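 further: 0% = SIAE with DMSO and probe and 100% = probe without SIAE; inhibitors lower polarization as more probe stays unbound to SIAE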
Active calls of the source: *; . = no result given.

SMILES	mABHD4 FP	HTRA1 inh	ARNT-TACC3 inh	SIAE primary	TCR CD3 inh	SIAE confirm
O=C1CS(=O)(=O)N(Cc2cccc(F)c2)c2ccc(Br)cc21	-63	-136	-23	-23	-8	.
CCOCCCNC(=O)CN1C(=O)CSc2cc(S(=O)(=O)N3CCCCCC3)ccc21	4	4	1	31*	9	0
COc1cccc(/C=C2/SC(=S)N(CCCC(=O)Nc3ccc(O)cc3)C2=O)c1	-29	-11	-7	-12	-3	.
C[C@@H]1CCCCO[C@@H](CN(C)Cc2ccc(C(F)(F)F)cc2)[C@@H](C)CN([C@H](C)CO)C(=O)c2cc(N(C)C)ccc2O1	13	4	8	22*	0	6
COc1cccc(-c2nc(NC3CCCC3)c3ccccc3n2)c1O	21	0	2	29*	4	-2
COc1ccc(NC(=S)NNC(=O)c2cccs2)cc1	10	0	2	18*	-4	1
CO[C@H]1CN(C)C(=O)c2ccc(NS(C)(=O)=O)cc2OC[C@@H](C)N(C(=O)NC(C)C)C[C@@H]1C	.	.	-6	.	.	.
Cc1cc(C)c(S(=O)(=O)N2CCCOC2CNC(=O)C(=O)NCCCn2ccnc2)c(C)c1 (configuration not stated)	4	3	-17	-2	9	.
Cc1ccc(C)c(Cn2cnc3c(cnn3C(C)(C)C)c2=O)c1	-7	-5	-2	22*	2	-2
O=C(Oc1ccc2ccc(=O)oc2c1)C1CCCCC1	5	3	5	38*	2	34*
COc1cccc(C(NC(C)=O)c2nc(-c3cccc4cccnc34)cs2)c1 (configuration not stated)	-5	.	.	1	0	.
O=C(/C=C/c1ccccc1)N1CCN(CC(O)COc2ccccc2)CC1 (configuration not stated)	2	-8	-2	19*	0	0
CCOc1ccccc1NC(=O)C(OC(=O)c1ccccc1)c1ccccc1 (configuration not stated)	-9	-24	-3	-3	-2	.
O=C(c1ccc([N+](=O)[O-])cc1)N1CCOCC1	5	8	10	18*	-3	-3
NNC(=O)c1cc2ccccc2cc1O	21	31	9	18*	5	6
S=C(NCCCCN(Cc1ccc(Cl)cc1)c1ccc(Br)cn1)NCCCc1cnc[nH]1	11	.	.	24*	-6	28*
CC(C)=CCc1cc(-c2oc3cc(O)cc(O)c3c(=O)c2O)ccc1O	15	12	7	23*	10	1
O=C(Nc1nc(-c2nc3ccccc3s2)cs1)C1CC1	-25	-20	-8	-13	6	.
O=C(NCCO)c1cccc(Nc2nc(-c3ccccc3)c3cc(Cl)ccc3n2)c1	-15	-59	0	21*	2	-29
S=C(NCc1ccc2[nH]c3c(c2c1)CCCC3)Nc1ccccc1	14	17	5	23*	1	9
CCCC(C)NC(=O)CSc1nc(-c2ccccc2)cn1N (configuration not stated)	-11	4	3	17*	0	0
Cc1sc(NC(=O)CS(=O)(=O)c2ccccc2)c(C(N)=O)c1C	0	4	.	17*	6	1
C[C@H](CO)N1C[C@H](C)[C@@H](CN(C)Cc2ccc(C(=O)O)cc2)Oc2ccc(NC(=O)Nc3ccc(F)cc3)cc2CC1=O	.	.	3	.	.	.
CN(C)c1ccc(CNCC2CCCO2)cc1 (configuration not stated)	-3	3	7	18*	2	-2
NNC(=O)c1ccc(Cn2cccn2)o1	4	3	-4	21*	11	-4
SMILES	mABHD4 FP	HTRA1 inh	ARNT-TACC3 inh	SIAE primary	TCR CD3 inh	SIAE confirm
C/C(=C\C(=O)c1ccccc1)Nc1ccc(Br)c(Cl)c1	4	5	-3	18*	8	2
O=C1C=C(Nc2ccc(F)cc2)c2ccccc2C1=O	13	2	-1	5	1	.
CCCOc1ccc(/C=N/Nc2ccccc2[N+](=O)[O-])c(O)c1	-1	7	-1	13	1	.
CCOc1ccc(C(=O)Oc2cc(C)[nH]c(=O)c2[N+](=O)[O-])cc1	-6	-5	-8	-5	-3	.
COc1cc(Cn2nnc3ccccc32)cc(Br)c1O	10	4	1	23*	0	2
CCN(Cc1ccccc1)c1ccccc1	2	0	.	3	3	.
O=C(/C=C/c1ccco1)NC(=S)Nc1cccc([N+](=O)[O-])c1	21	7	-16	23*	3	-16
CCn1c(SCC(=O)Nc2ccccc2)nc2ccccc2c1=O	0	-7	11	17*	2	4
O=C(C[C@@H]1C=C[C@@H](NC(=O)c2ccncc2)[C@H](CO)O1)NCCc1ccncc1	.	.	7	.	.	.
C[C@H](CO)N1C[C@H](C)[C@@H](CN(C)Cc2cncnc2)Oc2cc(-c3ccccc3F)ccc2S1(=O)=O	.	.	0	.	.	.
O=C(C[C@@H]1CC[C@H]2[C@@H](COC[C@H](O)CN2C(=O)c2ccccc2F)O1)N1CCN(c2ccccc2)CC1	.	.	11	.	.	.
COc1ccc(S(=O)(=O)N2CCCCCC2)cc1C(=O)N(C)CCOc1ccc(Cl)cc1	-3	-9	-5	-4	3	.
COc1ccc(-n2nc3ccc(N)cc3n2)cc1Cl	-19	0	-7	72*	3	0
CC(C#N)(NC(=O)CN1CCN(S(=O)(=O)c2ccccc2C#N)CC1)C1CC1 (configuration not stated)	-1	7	-6	20*	1	-1
CCCn1cnc2cc(NCc3cccc(OC)c3O)ccc21	9	12	7	25*	4	5
CC(=O)Nc1ccc(N2CCN(c3ccc(F)cc3)CC2)cc1	-4	3	-10	-3	2	.
O=C(O)CCCN1C(=O)/C(=C\c2ccc(-c3nc4ccccc4s3)o2)SC1=S	29	-7	-1	-2	1	.
CCOC(=O)c1c(NC(=O)c2ccoc2C)sc2c1CCC2	-7	-12	1	24*	0	5
O=S(=O)(Nc1cc(Sc2ncn[nH]2)c(O)c2ccccc12)c1ccccc1	21	.	.	9	2	.
COc1cc(/C=C/C(=O)OCC(=O)N2CCc3ccccc3C2)ccc1O	3	1	-2	21*	4	1
COc1ccc(N=C2SC(C(=O)O)CC(=O)N2Cc2ccc(OC)c(OC)c2)cc1 (configuration not stated)	4	0	-3	80*	2	-1
CN1C(=O)c2cc(NC(=O)c3ccc(F)c(F)c3)ccc2OC[C@H]2O[C@H](CC(=O)N3CCOCC3)CC[C@@H]21	.	.	-1	.	.	.
CN1C(=O)c2cc(NC(=O)C3CCCCC3)ccc2OC[C@H]2O[C@@H](CC(=O)NCCc3ccncc3)CC[C@H]21	.	.	7	.	.	.

Compound activity from PubChem.
